Each structure is given as a SMILES string. ≈ marks a conversion by molar mass, not a printed value.

A short description of series [1]: Half life was measured as degradation by HPLC analysis. It counts as ADME.
In series [2] the test system is Citrobacter freundii. Put plainly: In vitro minimum inhibitory concentration was measured against Citrobacter freundii BS-16 (beta lactamase producer) strain. It counts as functional. Summed up: (§1)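 MICs were determined by agar dilution with 2-fold dilutions giving final 128–0.0156 µg/mL, extended to 0.000977 µg/mL where needed. Streptococci were tested on brain heart infusion agar plus 20 units/mL catalase, Proteus on Mueller-Hinton with 3% agar, and others on Mueller-Hinton agar. Inocula were 100-fold-diluted overnight cultures, about 3 × 10^4 CFU/spot, read after overnight incubation at 36 °C.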

Series [3] relates to Escherichia coli. Briefly: In vitro minimum inhibitory concentration was measured against Escherichia coli 257 strain; (</=). It is filed as functional. In short, it runs like this:
as §1

In series [4] the test system is Escherichia coli. Put plainly: In vitro minimum inhibitory concentration was measured against Escherichia coli ATCC 25922 strain.; (</=). It is filed as functional. Summed up: as §1
The subject of series [5] is Escherichia coli. Put plainly: In vitro minimum inhibitory concentration was measured against Escherichia coli TEM-1 (Beta lactamase producer) strain. It is filed as functional. Summed up:
(§2)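 Streptococci were tested on brain heart infusion agar plus 20 units/mL catalase, Proteus on Mueller-Hinton with 3% agar, and others on Mueller-Hinton agar. Inocula were 100-fold-diluted overnight cultures, about 3 × 10^4 CFU/spot, read after overnight incubation at 36 °C.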

Series [6] concerns Enterococcus faecalis. Briefly: In vitro minimum inhibitory concentration was measured against Enterococcus faecalis ATCC 29212 strain. It is filed as functional. Summed up: as §2
The test system of series [7] is Enterobacter cloacae. Briefly: In vitro minimum inhibitory concentration was measured against Enterobacter cloacae 5699 strain. It is filed as functional.
The test system of series [8] is Enterobacter cloacae. Put plainly: In vitro minimum inhibitory concentration was measured against Enterobacter cloacae p99 (beta lactamase producer) strain. It counts as functional.
Series [9] deals with Klebsiella pneumoniae. Briefly: In vitro minimum inhibitory concentration was measured against Klebsiella pneumoniae A strain. It counts as functional. Summed up:
as §2

Series [10] deals with Micrococcus luteus. Briefly: In vitro minimum inhibitory concentration was measured against Micrococcus luteus ATCC 9341 strain. It is filed as functional. Summed up:
as §2

Series [11] concerns the target T1, Penicillin-binding protein 1A (Escherichia coli K-12) (UniProt P02918).
T1 sequence (whole entry): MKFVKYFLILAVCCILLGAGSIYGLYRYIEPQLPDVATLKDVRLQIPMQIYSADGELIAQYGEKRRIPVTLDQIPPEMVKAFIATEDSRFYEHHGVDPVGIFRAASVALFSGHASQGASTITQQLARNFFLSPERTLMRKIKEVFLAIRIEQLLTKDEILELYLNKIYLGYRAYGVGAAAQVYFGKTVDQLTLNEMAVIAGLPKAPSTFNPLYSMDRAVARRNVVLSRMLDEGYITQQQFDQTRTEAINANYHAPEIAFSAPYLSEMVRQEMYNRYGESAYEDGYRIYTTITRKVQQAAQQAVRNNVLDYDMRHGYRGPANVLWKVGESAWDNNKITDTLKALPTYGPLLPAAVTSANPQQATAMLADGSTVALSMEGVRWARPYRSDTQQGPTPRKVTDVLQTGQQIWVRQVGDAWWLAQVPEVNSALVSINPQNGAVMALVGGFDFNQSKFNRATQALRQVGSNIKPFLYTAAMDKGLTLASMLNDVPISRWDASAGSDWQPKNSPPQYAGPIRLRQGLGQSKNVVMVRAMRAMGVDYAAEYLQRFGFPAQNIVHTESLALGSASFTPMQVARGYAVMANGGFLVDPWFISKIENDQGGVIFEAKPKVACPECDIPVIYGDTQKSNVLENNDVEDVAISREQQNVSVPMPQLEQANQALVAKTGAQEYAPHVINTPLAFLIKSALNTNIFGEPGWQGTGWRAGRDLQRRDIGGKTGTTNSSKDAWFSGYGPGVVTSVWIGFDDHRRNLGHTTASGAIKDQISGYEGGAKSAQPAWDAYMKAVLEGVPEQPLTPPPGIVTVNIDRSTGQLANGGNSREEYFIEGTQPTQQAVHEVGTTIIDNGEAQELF
Briefly: Affinity for penicillin binding protein 1a of Escherichia coli UB1005 (DC0) was evaluated. The arrangement: unit not given here. Summed up:
(§3)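 Solubilised membranes from sonicated E. coli UB1005 served as the binding-protein source. Binding was read as inhibition of [14C]penicillin G binding.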

In series [12] the target is T2, Penicillin-binding protein 1B (Escherichia coli K-12) (UniProt P02919).
T2 sequence (whole entry): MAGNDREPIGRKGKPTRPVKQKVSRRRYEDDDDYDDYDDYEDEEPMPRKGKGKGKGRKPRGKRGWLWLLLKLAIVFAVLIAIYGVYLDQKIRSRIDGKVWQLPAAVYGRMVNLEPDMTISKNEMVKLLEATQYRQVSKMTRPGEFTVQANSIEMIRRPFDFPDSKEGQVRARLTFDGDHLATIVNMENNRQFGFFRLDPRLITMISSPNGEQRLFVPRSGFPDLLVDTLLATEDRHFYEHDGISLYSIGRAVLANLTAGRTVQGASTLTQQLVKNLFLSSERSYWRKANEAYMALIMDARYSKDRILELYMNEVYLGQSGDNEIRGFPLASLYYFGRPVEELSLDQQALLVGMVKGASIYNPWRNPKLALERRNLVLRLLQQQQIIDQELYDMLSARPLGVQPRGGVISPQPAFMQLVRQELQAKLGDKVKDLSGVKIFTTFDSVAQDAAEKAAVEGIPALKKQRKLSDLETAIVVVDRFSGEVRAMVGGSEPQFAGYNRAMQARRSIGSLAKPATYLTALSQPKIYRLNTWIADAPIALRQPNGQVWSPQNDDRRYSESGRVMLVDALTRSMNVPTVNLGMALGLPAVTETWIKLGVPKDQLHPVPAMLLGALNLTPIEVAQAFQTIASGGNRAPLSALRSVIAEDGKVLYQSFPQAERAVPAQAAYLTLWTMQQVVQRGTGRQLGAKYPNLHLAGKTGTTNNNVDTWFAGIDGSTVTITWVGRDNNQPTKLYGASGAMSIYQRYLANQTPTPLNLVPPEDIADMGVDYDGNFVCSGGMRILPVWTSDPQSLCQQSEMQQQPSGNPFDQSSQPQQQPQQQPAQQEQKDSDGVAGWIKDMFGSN
Briefly: Affinity for penicillin binding protein 1b of Escherichia coli UB1005 (DC0) was evaluated. The arrangement: unit not given here. In short, it runs like this: as §3

For series [13], the target named is T3, Peptidoglycan D,D-transpeptidase MrdA (Escherichia coli K-12) (UniProt P0AD65).
T3 sequence (whole entry): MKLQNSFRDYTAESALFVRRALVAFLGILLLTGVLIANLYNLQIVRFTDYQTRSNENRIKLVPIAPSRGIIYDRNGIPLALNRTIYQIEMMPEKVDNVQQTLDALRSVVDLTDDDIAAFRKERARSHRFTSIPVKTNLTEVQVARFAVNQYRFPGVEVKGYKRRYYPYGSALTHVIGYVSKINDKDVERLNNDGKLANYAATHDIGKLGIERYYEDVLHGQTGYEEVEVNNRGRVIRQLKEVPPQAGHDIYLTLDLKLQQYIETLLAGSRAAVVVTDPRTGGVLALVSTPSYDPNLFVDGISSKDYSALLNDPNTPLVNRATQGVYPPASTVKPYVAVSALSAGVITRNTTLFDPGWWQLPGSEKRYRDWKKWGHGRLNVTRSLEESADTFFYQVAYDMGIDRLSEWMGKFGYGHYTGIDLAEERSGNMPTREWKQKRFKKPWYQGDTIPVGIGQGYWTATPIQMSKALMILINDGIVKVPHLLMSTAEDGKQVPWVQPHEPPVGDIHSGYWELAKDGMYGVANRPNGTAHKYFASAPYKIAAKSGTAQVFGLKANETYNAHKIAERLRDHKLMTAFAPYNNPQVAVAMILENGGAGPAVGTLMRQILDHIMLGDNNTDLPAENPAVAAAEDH
Put plainly: Affinity for penicillin binding protein 2 of Escherichia coli UB1005 (DC0) was evaluated. The arrangement: unit not given here. Summed up: as §3

In series [14] the test system is Proteus mirabilis. Put plainly: In vitro minimum inhibitory concentration was measured against Proteus mirabilis 90 strain. It counts as functional. In short, it runs like this:
as §2

Series [15] concerns Pseudomonas aeruginosa. Put plainly: In vitro minimum inhibitory concentration was measured against Pseudomonas aeruginosa 18S/H strain. It counts as functional. Summed up: as §2
The test system of series [16] is Pseudomonas aeruginosa. Briefly: In vitro minimum inhibitory concentration was measured against Pseudomonas aeruginosa 8780 strain. It is filed as functional. In short, it runs like this:
as §2

Series [17] relates to Proteus vulgaris. Briefly: In vitro minimum inhibitory concentration was measured against Proteus vulgaris 1028BC (beta lactamase producer) strain. It is filed as functional. In short, it runs like this:
as §2

Series [18] relates to Serratia marcescens. Briefly: In vitro minimum inhibitory concentration was measured against Serratia marcescens 1071(beta lactamase producer) strain. It is filed as functional. In short, it runs like this:
as §2

Series [19] relates to Staphylococcus aureus. Briefly: In vitro minimum inhibitory concentration was measured against Staphylococcus aureus 67-0 (Methicillin resistant) strain. It counts as functional.
In series [20] the test system is Staphylococcus aureus. Put plainly: In vitro minimum inhibitory concentration was measured against Staphylococcus aureus 753 (Methicillin resistant) strain. It is filed as functional.
The test system of series [21] is Staphylococcus aureus. Put plainly: In vitro minimum inhibitory concentration was measured against Staphylococcus aureus smith strain. It counts as functional.
In series [22] the test system is Streptococcus pneumoniae. Put plainly: In vitro minimum inhibitory concentration was measured against Streptococcus pneumoniae 6301 strain. It is filed as functional. In short, it runs like this:
as §2

Series [23] deals with Streptococcus pyogenes. Briefly: In vitro minimum inhibitory concentration was measured against Streptococcus pyogenes 4 strain. It counts as functional. Summed up: as §2
Series [24] has as its system Escherichia coli. Briefly: Minimum inhibitory concentration for DC2, a permeability mutant. Summed up:
as §1

Series [25] relates to Penicillin-binding protein 3 (Escherichia coli). Briefly: Affinity for penicillin binding protein 3 of Escherichia coli UB1005 (DC0) was evaluated. The arrangement: unit not given here.
In series [26] the test system is Escherichia coli. Briefly: In vitro minimum inhibitory concentration was measured against Escherichia coli 257 strain. It is filed as functional. In short, it runs like this: as §2
Series [27] deals with Escherichia coli. Put plainly: Minimum inhibitory concentration against E. coli UB1005 (DC0).
The test system of series [28] is Penicillin-binding protein 3 (Escherichia coli). Put plainly: Affinity for penicillin binding protein 3 of Escherichia coli UB1005 (DC0) was evaluated.; (</=).

The molecule `CCN1CCN(C(=O)N[C@@H](C(=O)N[C@@H]2C(=O)N3C(C(=O)O)=C(CN4CCN(c5cc6c(cc5F)c(=O)c(C(=O)O)cn6C5CC5)CC4)CS[C@H]23)c2ccc(O)cc2)C(=O)C1=O` had a half-life in series [1] of 60 h. In addition, the MIC is 0.063 µg/mL (≈ 0.0732 µM) in series [2]; less than 0.016 µg/mL in series [3]; less than 0.016 µg/mL in series [4]; 0.031 µg/mL (≈ 0.036 µM) in series [5]; 16 µg/mL (≈ 18.6 µM) in [6]; 0.125 µg/mL (≈ 0.145 µM) in series [7]. Besides, the MIC is not above 0.016 µg/mL in [8]; 0.5 µg/mL (≈ 0.581 µM) in [9]; 0.5 µg/mL (≈ 0.581 µM) in [10]; 1 µg/mL (≈ 1.16 µM) in series [14]; 2 µg/mL (≈ 2.32 µM) in series [15]; 8 µg/mL (≈ 9.29 µM) in [16]. Further, the MIC is 0.063 µg/mL (≈ 0.0732 µM) in series [17]; 0.25 µg/mL (≈ 0.29 µM) in series [18]; 16 µg/mL (≈ 18.6 µM) in series [19]; 2 µg/mL (≈ 2.32 µM) in series [20]; 2 µg/mL (≈ 2.32 µM) in series [21]; 0.125 µg/mL (≈ 0.145 µM) in series [22]. The MIC in [23] stood at 0.125 µg/mL (≈ 0.145 µM); in [24], 0.25 µg/mL (≈ 0.29 µM). Moreover, the Binding affinity is more than 100 in [11], more than 100 in series [12], more than 100 in series [13] and 2 in [25].
For the molecule `O=C(O)C1=C(CN2CCN(c3cc4c(cc3F)c(=O)c(C(=O)O)cn4C3CC3)CC2)CS[C@@H]2[C@H](NC(=O)[C@H](O)c3ccccc3)C(=O)N12`, the MIC is 0.125 µg/mL (≈ 0.184 µM) in series [2]; 0.125 µg/mL (≈ 0.184 µM) in series [26]; 0.125 µg/mL (≈ 0.184 µM) in series [5]; 0.031 µg/mL (≈ 0.0457 µM) in series [8]; 0.031 µg/mL (≈ 0.0457 µM) in [10]; 0.063 µg/mL (≈ 0.093 µM) in [17]. For the same molecule, the MIC in [22] was found to be 0.063 µg/mL (≈ 0.093 µM); in [23], 0.031 µg/mL (≈ 0.0457 µM); in [24] it was 2 µg/mL (≈ 2.95 µM); in [27] it was 4 µg/mL (≈ 5.9 µM). The Binding affinity is 100 in series [11], more than 100 in [12], more than 100 in series [13] and less than 0.1 in [28].

The values are drawn from ChEMBL document CHEMBL1127320, “Dual-action cephalosporins incorporating a 3'-tertiary-amine-linked quinolone” (J Med Chem, 1994).
